The record followed here is ChEMBL document CHEMBL4325899, “Synthesis and photocytotoxic activity of [1,2,3]triazolo[4,5-h][1,6]naphthyridines and [1,3]oxazolo[5,4-h][1,6]naphthyridines” (Eur J Med Chem, 2019).

The term EC50 denotes the midpoint of the concentration-response curve. Read a high EC50 as a less potent agent. In general, CC50 refers to the concentration that lowers cell viability or growth by half. The low end stands for harm at low concentration, the high end for better tolerance by the cells.

SMILES strings stand for the structures. Active and inactive are the calls of the source. The calls are words filed in the database; no cut-off is given here.

Series [1] has as its system MCF7. As to the kind of experiment: Induction of ROS generation in human MCF7 cells at 0.4 uM preincubated for 30 mins followed by irradiation at 1.5 J/cm2 for 2 hrs by H2DCFDA probe-based fluorescence assay (reference value: 100%). Format: functional. Summed up:
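MCF7 cells (3x10^4/well) seeded 24 h ahead to 80–90% confluence. Compound given for 30 min in phenol red- and serum-free medium. H2DCFDA (10 µM) added 15 min before irradiation at ~365 nm, 1.5 J/cm2. Fluorescence read 2 h after light (ex 485, em 535 nm) as % of untreated irradiated controls. Non-irradiated plates run alongside; three independent experiments.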

Series [2] deals with MCF7. The series can be described thus: Induction of mitochondrial dysfunction in human MCF7 cells assessed as mitochondria fusion at 400 nM after 6 hrs in presence of UV irradiation by Mitotracker Orange CMTM-ROS staining-based confocal microscopic analysis. Format: functional, cell-based. A digest of the protocol: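 MCF7 cells (4x10^5) on glass slides for 24 h. Live-labelled with MitoTracker Orange CMTM-ROS (150 nM) for 45 min in phenol red- and serum-free medium. Compound then added and cells irradiated at 365 nm (1.5 J/cm2). Fixed in 2% PFA and nuclei counterstained. Mitochondrial network morphology imaged by confocal microscopy (ex 543, em 560–620 nm) 6 h post-treatment, with untreated, irradiated and non-irradiated controls.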

The test system of series [3] is MCF7. The series can be described thus: Induction of lysosomal activation in human MCF7 cells at 400 nM after 6 hrs under UV-irradiation by Lysotracker Green DND 26 staining-based confocal microscopic analysis. The format is functional, cell-based. Summed up:
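MCF7 cells (4x10^5) on glass slides for 24 h. Medium replaced with phenol red- and serum-free medium containing LysoTracker Green DND-26 (175 nM) for 45 min. Compound then added and cells irradiated at 365 nm (1.5 J/cm2). Cells then PBS-washed, fixed in 2% PFA and mounted. Acidic compartments imaged by confocal microscopy (ex 488, em 500–530 nm) against non-irradiated and untreated controls.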

The test system of a further series is A-375. The series can be described thus: Phototoxicity against human A375 cells preincubated for 5 mins followed by compound washout and subsequent UV irradiation at 1.5 J/cm2 for 5 mins measured after 72 hrs by MTT assay. The format is functional, cell-based. Particulars: A-375, light or radiation study. Summed up: (§1)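 Compounds were diluted in DMSO (0.5% final), applied in triplicate for 5 min, then washed out with PBS. After medium removal, cells were irradiated on ice for 5 min at 365 nm (1.5 J/cm²) and then kept 72 h at 37 °C. Viability was read by MTT at 540 nm and expressed relative to 0.5% DMSO controls given the same treatment. EC50 is the concentration killing 50%, as the mean ± SD of at least three experiments.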

Another series has as its system HT-29. The series can be described thus: Phototoxicity against human HT-29 cells preincubated for 5 mins followed by compound washout and subsequent UV irradiation at 1.5 J/cm2 for 5 mins measured after 72 hrs by MTT assay. The format is functional, cell-based. Particulars: HT-29, light or radiation study. Summed up:
as §1
A general note: Tetrazolium assays rely on reduction of a dye to a coloured formazan, in cell work by metabolically active cells.

For series [4], the system named is MCF7. As to the kind of experiment: Phototoxicity against human MCF7 cells preincubated for 5 mins followed by compound washout and subsequent UV irradiation at 1.5 J/cm2 for 5 mins measured after 72 hrs by MTT assay. Format: functional, cell-based. Particulars: MCF7, light or radiation study. A digest of the protocol: as §1
For the next series, the system named is MCF-10A. As to the kind of experiment: Phototoxicity against human MCF10A cells preincubated for 5 mins followed by compound washout and subsequent UV irradiation at 1.5 J/cm2 for 5 mins measured after 72 hrs by MTT assay. The format is cell-based. Particulars: light or radiation study. Summed up:
as §1

Series [5] in a line: Dark toxicity against human A375 cells preincubated for 5 mins followed by compound washout and measured after 72 hrs by MTT assay. Format: cell-based, A-375. A digest of the protocol: (§2)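 Cells were plated and allowed to attach overnight. Compounds were diluted in DMSO (0.5% final), with each concentration in triplicate, and applied for 5 min. Cells were then washed in PBS and given fresh medium. Without irradiation, cells were held 72 h at up to 50 μM. MTT (5 mg/mL stock) was added for 4 h, crystals were dissolved in SDS/HCl overnight, and absorbance was read at 540 nm. CC50 is the concentration killing 50% of cells, taken as the mean of at least three experiments.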

Series [6] can be described thus: Dark toxicity against human HT-29 cells preincubated for 5 mins followed by compound washout and measured after 72 hrs by MTT assay. The format is cell-based. A digest of the protocol:
as §2

The nature of series [7]: Dark toxicity against human MCF7 cells preincubated for 5 mins followed by compound washout and measured after 72 hrs by MTT assay. The format is cell-based. A digest of the protocol: as §2
The nature of series [8]: Dark toxicity against human MCF10A cells preincubated for 5 mins followed by compound washout and measured after 72 hrs by MTT assay. The format is cell-based, MCF-10A. A digest of the protocol:
as §2

Series [9] deals with MCF7. The series can be described thus: Induction of ROS generation in human MCF7 cells at 2 uM preincubated for 30 mins followed by irradiation at 1.5 J/cm2 for 2 hrs by H2DCFDA probe-based fluorescence assay. Format: functional, cell-based. A digest of the protocol: (§3)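 MCF7 cells (3x10⁴) were plated 24 h ahead to reach 80–90% confluence. Compounds were applied for 30 min in phenol-red-free, serum-free medium, and H2DCFDA (10 µM) was added 15 min before irradiation (1.5 J/cm², ~365 nm) or no irradiation. DCF fluorescence (485/535 nm) was read 2 h after light and expressed relative to untreated controls (100%). PMA (400 nM) served as positive control; three independent experiments.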

Series [10] relates to MCF7. As to the kind of experiment: Induction of apoptosis in human MCF7 cells assessed as viable cells at EC50 after 4 hrs in presence of photoirradiation by Annexin V-FITC/propidium iodide staining-based flow cytometric analysis (reference value: 95%). Format: functional. Background: Flow cytometry measures light scatter and fluorescence of single cells or particles in a stream.

Series [11] relates to MCF7. As to the kind of experiment: Induction of apoptosis in human MCF7 cells assessed as apoptotic cells at EC50 after 4 hrs in presence of photoirradiation by Annexin V-FITC/propidium iodide staining-based flow cytometric analysis relative to control. Format: functional.
Series [12] concerns MCF7. The series can be described thus: Induction of apoptosis in human MCF7 cells assessed as necrotic cells at EC50 after 4 hrs in presence of photoirradiation by Annexin V-FITC/propidium iodide staining-based flow cytometric analysis relative to control. The format is functional.
The test system of series [13] is MCF7. As to the kind of experiment: Induction of lysosomal activation in human MCF7 cells at 2 uM after 2 hrs in presence of UV irradiation by Lysotracker Green DND 26 staining-based confocal microscopic analysis. The format is functional, cell-based. A digest of the protocol: (§4)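 MCF7 cells (4x10⁵) on glass slides were loaded with LysoTracker Green DND-26 (175 nM) for 45 min in phenol-red-free, serum-free medium, before 2 µM compound with or without UV activation. Cells were fixed in 2% PFA 20 min or 2 h after UV and imaged confocally (ex 488 nm, em 500–530 nm). Controls were untreated cells with and without irradiation, and cells given PMA (400 nM).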

For series [14], the system named is MCF7. As to the kind of experiment: Induction of lysosomal activation in human MCF7 cells at 2 uM after 2 hrs in absence of UV irradiation by Lysotracker Green DND 26 staining-based confocal microscopic analysis. The format is cell-based. Particulars: mcf7, 2 h. A digest of the protocol: as §4
In series [15] the test system is MCF7. The series can be described thus: Induction of mitochondrial dysfunction in human MCF7 cells at 2 uM after 2 hrs in presence of UV irradiation by Mitotracker Orange CMTM-ROS staining-based confocal microscopic analysis. Format: functional, cell-based. A digest of the protocol: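 MCF7 cells (4x10⁵) were plated on glass slides for 24 h. They were then loaded with MitoTracker Orange CMTM-ROS (150 nM) for 45 min in phenol-red-free, serum-free medium, before 2 µM compound and UV photoactivation. Cells were fixed in 2% PFA 20 min or 2 h after UV and imaged confocally (ex 543 nm, em 560–620 nm). PMA (400 nM) served as ROS-inducer control.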

Series [16] is described as follows: Solubility of the compound in DMSO. The format is physicochemical.
The subject of series [17] is MCF7. As to the kind of experiment: Cell cycle arrest in human MCF7 cells assessed as accumulation of cells at subG1 phase at EC50 after 24 hrs under UV-irradiation by propidium iodide staining-based flow cytometric analysis (reference value: 4.8%). The format is functional.
For series [18], the system named is MCF7. The series can be described thus: Cell cycle arrest in human MCF7 cells assessed as accumulation of cells at G0/G1 phase at EC50 after 24 hrs under UV-irradiation by propidium iodide staining-based flow cytometric analysis (reference value: 44.2%). Format: functional.
Series [19] concerns MCF7. As to the kind of experiment: Cell cycle arrest in human MCF7 cells assessed as accumulation of cells at S phase at EC50 after 24 hrs under UV-irradiation by propidium iodide staining-based flow cytometric analysis (reference value: 24.7%). Format: functional.
In series [20] the test system is MCF7. As to the kind of experiment: Cell cycle arrest in human MCF7 cells assessed as accumulation of cells at G2/M phase at EC50 after 24 hrs under UV-irradiation by propidium iodide staining-based flow cytometric analysis (reference value: 26.3%). Format: functional.
Series [21] can be described thus: Photogeneration of oxygen in aqueous acetonitrile/water solution at 2.3 x 10^-5M measured after 1 hr under 150W irradiation by ADPA probe based spectra analysis.
The test system of series [22] is MCF7. The series can be described thus: Induction of ROS generation in human MCF7 cells at 0.5 to 2 uM measured after 30 mins under dark condition by H2DCFDA probe-based fluorescence assay. Format: cell-based. Particulars: mcf7, 0.5 h. A digest of the protocol: as §3
Series [23] relates to MCF7. As to the kind of experiment: Induction of ROS generation in human MCF7 cells at 2 uM measured after 30 mins under dark condition by H2DCFDA probe-based fluorescence assay. Format: cell-based. Particulars: mcf7, 0.5 h. A digest of the protocol:
as §3

Molecule `CCCCCCCCCCCCCC(=O)O[C@@H]1[C@@H](C)[C@@]2(O)[C@@H](C=C(CO)C[C@]3(O)C(=O)C(C)=C[C@@H]23)[C@@H]2C(C)(C)[C@]12OC(C)=O` [PHORBOL MYRISTATE ACETATE] gave an Activity in the series on MCF7 [1] of 120%. For the same molecule, the outcome in the series with MCF7 [2] and in the series on MCF7 [3] was Active.
Consider `COc1ccc(-n2nnc3c4nc(C)ccc4c(C)nc32)cc1`, for which the EC50 in the series on A-375, in the series on HT-29, in the series with MCF7 [4] and with MCF-10A was above 50 µM each time. In addition, the CC50 at 72 h in series [5], in series [6], in series [7] and in [8] was above 50 µM throughout. Further, the result with MCF7 [9], with MCF7 [13] and in the series with MCF7 [15] was inactive. Moreover, the Activity in the series with MCF7 [10] is 90%; in the series on MCF7 [11], 4%; in the series with MCF7 [12], 7%; in the series with MCF7 [14] it was “Non-Toxic”; in the series with MCF7 [17], 4.5%; in the series on MCF7 [18], 43.2%. Further, the Activity was 25.7% with MCF7 [19], 26.6% in the series with MCF7 [20], “Non-Toxic” with MCF7 [22] and “Non-Toxic” in the series on MCF7 [23]. Besides, the solubility entry in series [16] was “Soluble”. Also, the outcome in series [21] was Active.
